This is a sample that favours compounds with a hit; in the whole collection about 1.9% have one here.
proCasp7 act – procaspase-7 activators, primary screen, counter-screen for procaspase-3 activator project, biochemical, absorbance, HTS, human; Caspase-7 (Homo sapiens), P55210; recombinant procaspase-7, Ac-DEVD-pNA absorbance 405 nm; D23A/D198A/D206A triple mutant, cannot self-cleave; scale: DMSO 0, 5 µM enzyme 100; activation, % at 8.5 µM; hit rate 0.093% among 330,000; AID 463210, 2010;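 active = percent activation above the screen-wide mean plus 3 SD, cut at about 25% in these data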
Target sequence (P55210 whole entry D23A/D198A/D206A): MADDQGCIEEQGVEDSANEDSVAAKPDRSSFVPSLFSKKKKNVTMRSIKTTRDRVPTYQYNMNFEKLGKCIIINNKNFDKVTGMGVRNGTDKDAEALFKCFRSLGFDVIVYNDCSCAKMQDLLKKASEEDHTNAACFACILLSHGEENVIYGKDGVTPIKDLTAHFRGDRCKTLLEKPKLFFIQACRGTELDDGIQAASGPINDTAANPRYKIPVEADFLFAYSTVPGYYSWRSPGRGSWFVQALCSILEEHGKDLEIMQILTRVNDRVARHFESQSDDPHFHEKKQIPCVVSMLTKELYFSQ
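Material: Procaspase-7 triple mutant (PC-7 D3A) | Quantity: 2 µM procaspase-7 mutant as dispensed | Reagent: DEVD-pNA substrate | Times: 1 h preincubation, 2 h reaction | Technique: 405 nm absorbance of p-nitroaniline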
PHOSPHO1 block – PubChem AID 1565. inhibition, % at 13.3 µM. recombinant PHOSPHO1, absorbance phosphatase assay. hit rate 1.1% among 290,000; in the data active = inhibition above about 60%
IDE inh – human IDE inhibitors in live cells, primary screen, fluorescence polarization, HEK cells, FAbetaB substrate; AID 434962, 2010; FAbetaB cleavage; hit rate 0.41% among 320,000; inhibition, % at 5.59 µM;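 active = percent inhibition above the average of all tested compounds plus 3 SD, set per screening campaign, cut at about 16% in these data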;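 note: IDE supplied by intact live HEK cells; FP after avidin binding of uncleaved biotin substrate so inhibition keeps polarization high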
IDE act – human IDE activators in live cells, primary screen, fluorescence polarization, HEK cells, FAbeta-B substrate. activation, % at 5.96 µM. FAbeta-B cleavage; 0% vehicle, 100% cell-free pure enzyme wells. hit rate 0.073% among 340,000;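 active = activation above the mean of all tested compounds plus 3 SD, set per screening campaign, cut at about 17% in these data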
procasp3 activ – activators of human procaspase-3 D3A mutant, primary screen, biochemical, absorbance, PC-3 D3A mutant, single concentration; hit rate 0.11% among 330,000; recombinant procaspase-3 D3A, Ac-DEVD-pNA absorbance 405 nm; activation, % at 8.5 µM; Caspase-3 (Homo sapiens), P42574;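 active = activation above the mean of all tested compounds plus 3 SD, cut at about 21% in these data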
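System: Procaspase-3 D3A mutant. Medium: Zinc-free 300 mM NaCl, 50 mM HEPES, 0.01% Triton X-100. Schedule: 1 h preincubation plus 2 h reaction at 25 °C. Measured by: 405 nm absorbance of p-nitroaniline, reads at 0 and 120 min. Read-out: percent activation relative to control range.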
UBC13 polyUb – UBC13 polyubiquitin chain formation inhibitors, primary screen, biochemical, TR-FRET, uHTS; AID 485273, 2010; hit rate 0.47% among 330,000; inhibition, % at 20 µM; Ubiquitin-conjugating enzyme E2 N (Homo sapiens), P61088; in the data active = inhibition above about 45%, passing the limit was not always enough
Target sequence (P61088 whole entry, looked up): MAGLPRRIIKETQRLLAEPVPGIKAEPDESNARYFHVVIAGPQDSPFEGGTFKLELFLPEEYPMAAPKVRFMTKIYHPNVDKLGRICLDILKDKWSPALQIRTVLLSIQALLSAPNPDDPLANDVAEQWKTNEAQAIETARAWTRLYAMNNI
Of the large screens only hits and unclear results are named; the others gave an inactive call.

CCCCCn1c(SCCN2CCOCC2)nc2c1c(=O)[nH]c(=O)n2C	PHOSPHO1 block 69
COc1ccc(-c2nc(CS(=O)(=O)CC(=O)NCCCN3CCN(C)CC3)c(C)o2)cc1	none
Cc1ccccc1Nc1nc(CSc2nnnn2-c2ccccc2)cs1	PHOSPHO1 block 95
COc1cc(SC)ccc1C(=O)N1CCN(Cc2ccc3c(c2)OCO3)CC1	none
CC(C)OCCCn1c(=O)c2ccccc2n2c(CCC(=O)NC3CCN(Cc4ccccc4)CC3)nnc12	none
C=CCNC(=S)NNC(=O)c1ccc(OC(C)C)cc1	PHOSPHO1 block 72
Cc1ccsc1C(=O)NNC(=S)NCC(C)C	none
CCOc1ccc2nc(NC(=S)NCc3ccccc3)sc2c1	PHOSPHO1 block 72
COc1ccc(NCc2nnc(SCC(=O)c3ccc(OC)cc3)o2)cc1	none
Cc1ccc(-c2ccc(/C=N/N3C(=O)C4C5C=CC(C6CC56)C4C3=O)o2)c([N+](=O)[O-])c1 (stereo unspecified)	PHOSPHO1 block 69
COc1ccc(Nc2ncc(C(=O)O)c3ccccc23)cc1	none
CNc1ccc2c3c(cccc13)C(=O)N(C)C2=O	IDE act 59
Oc1c(C=Nc2cccc3cccnc23)sc2ccccc12	IDE inh 49 (no result: IDE act)
CN(C)CCCN(C(=O)c1ccc(S(=O)(=O)N2CCc3ccccc32)cc1)c1nc2ccc(F)cc2s1	none
O=C(CNC(=O)N1CC(=O)Nc2ccccc21)NCc1cccc(Cl)c1	none
CCN1CCN(Cc2ccc(NC(=O)c3ccc(C)c(NC(=O)c4ccnnc4)c3)cc2C(F)(F)F)CC1	none
Nc1nc(-c2ccco2)c(-c2ccco2)s1	PHOSPHO1 block 88
COc1cccc(OC)c1C(=O)N1CCNCC1	none
N#C/C(=N\Nc1ccc(S(=O)(=O)N2CCOCC2)cc1)C(N)=S	none
CC(C)C(NC(=O)COc1ccc2ccccc2c1)C(=O)N/N=C/C=C/c1ccccc1 (stereo unspecified)	PHOSPHO1 block 92.7
O=C(O)c1ccc(/C=N/n2cc(-c3ccccc3)[nH]c2=S)cc1	PHOSPHO1 block 97
CCN1CCN(c2c(/C=C3\SC(=S)N(Cc4ccco4)C3=O)c(C)c(C#N)c(=O)n2C)CC1	IDE inh 66
Cc1cc(C)cc(OCC(O)CN2CCC(CN3C(=O)c4cccc5cccc(c45)C3=O)CC2)c1 (stereo unspecified)	none (no result: PHOSPHO1 block)
CCOC(=O)C1CC(c2ccc(Cl)cc2)=NNC1=O (stereo unspecified)	PHOSPHO1 block 61
COc1ccc(N(C)S(=O)(=O)c2ccc3c(c2)NC(=O)CO3)c(OC)c1	none
Cc1cc(C)n2nc(-c3sccc3-n3cccc3)cc2n1	PHOSPHO1 block 62
CCC(=O)N1CCN(c2ccc(NC(=O)c3ccccc3)cc2)CC1	PHOSPHO1 block 63
Nc1c(C(=O)CSc2nc3ccccc3o2)c(=O)[nH]c(=O)n1C1CC1	IDE act 26.9 (no result: PHOSPHO1 block)
Nc1nc(-c2ccco2)cs1	PHOSPHO1 block 93
c1ccc(C[C@H]2CN=C(Nc3ccccc3)N2CCC2CCCC2)cc1	none (no result: PHOSPHO1 block)
COc1ccc(NC(=O)CN(C)C(=O)c2cc(CN3C(=O)c4ccccc4C3=O)ccc2OC)cc1	none (no result: PHOSPHO1 block)
O=[N+]([O-])c1cccc(Cl)c1NCCNc1ncc(C(F)(F)F)cc1Cl	IDE act 73
CC(C)CN(C(=O)c1cccc(Cl)c1)c1c(N)n(Cc2ccccc2)c(=O)[nH]c1=O	none (no result: PHOSPHO1 block)
CCn1c2ccccc2c2cc(NC(=O)CSc3nnc(-c4cccc(OC)c4)n3N)ccc21	none
O=C(Nc1ccc(S(=O)(=O)N2CCOCC2)cc1)C1CCN(S(=O)(=O)c2ccccc2)CC1	none (no result: PHOSPHO1 block)
Cc1ccc2[nH]c(=O)c(C(c3nnnn3CC3CCCO3)N3CCCc4ccccc43)cc2c1 (stereo unspecified)	PHOSPHO1 block 86
S=c1[nH]nc(-c2cnccn2)n1-c1ccccc1	none
CC(=O)Nc1ccc(NC(=O)C(C)OC(=O)c2ccc3[nH]c(C)c(C)c3c2)cc1 (stereo unspecified)	none (no result: PHOSPHO1 block)
NC(=O)CSc1ncc(-c2ccccc2)[nH]1	PHOSPHO1 block 74
COC(=O)c1ccc(NC(=O)C2CCN(C(=O)c3cc(OC)c(OC)c(OC)c3)CC2)cc1	PHOSPHO1 block 106
COc1ccc(COc2cc(-c3cccc(OC)c3)nc3ccc(NC(=O)c4ccc(OC)cc4)cc23)cc1	PHOSPHO1 block 67
Cc1cccc(CN2C(=O)/C(=C\c3ccc(C(=O)NCCN4CCOCC4)cc3)Sc3ccccc32)c1	none
O=C(NN1CC(C(=O)OCc2ccc(Cl)cc2Cl)CC1=O)c1ccccc1 (stereo unspecified)	PHOSPHO1 block 61 (no result: proCasp7 act, IDE inh, procasp3 activ)
CCOC(=O)c1c(S(=O)(=O)NCC(=O)Nc2cccc(C)c2)c(C)n(C)c1C	PHOSPHO1 block 70
CCN(CC)C(=S)Sc1c(-c2ccccc2)c2cc(Cl)ccc2[nH]c1=O	PHOSPHO1 block 88.2
COC(=O)c1ccc2c(=O)n(CCN3CCOCC3)c(SCC(=O)C(C)(C)C)nc2c1	none
COc1ccc(OC)c(-n2c(-c3cc(-c4ccc(F)cc4)n[nH]3)n[nH]c2=S)c1	PHOSPHO1 block 91
C#CCOCCOCCOCCNc1nc(N2CCN(C(=O)[C@H]([C@@H](C)CC)n3cc(CCCCN)nn3)CC2)nc(N2CCN(C(=O)[C@H](CCCCN)n3cc(CCC(=O)O)nn3)CC2)n1	none (no result: PHOSPHO1 block)
Cc1cc(C)n(CC(=O)N/N=C/c2ccc(C)o2)n1	PHOSPHO1 block 62
COc1cc(NC(=O)c2cc3nc(C4CC4)cc(C(F)(F)F)n3n2)c(OC)cc1Cl	PHOSPHO1 block 60
O=C(C1=C[C@H](c2coc3ccccc3c2=O)C[C@H](OCc2ccc(CO)cc2)O1)N1CCN(Cc2ccc3c(c2)OCO3)CC1	none
c1ccc(-c2csc(CN3CCCCC3)n2)cc1	none (no result: proCasp7 act, PHOSPHO1 block, IDE inh, procasp3 activ, UBC13 polyUb)
Cc1cccc(CNC(=O)c2ccc(NC(=O)C3=CSCCO3)cc2)c1	none
CCOc1cc(C(=O)CSc2nnc(CNc3ccc(Cl)cc3)o2)ccc1NC(=O)CC	PHOSPHO1 block 84
Cc1ccc(-n2c(C)cc(C(=O)CSc3nncs3)c2C)cc1	PHOSPHO1 block 89
S=c1[nH]c2ccccc2n1Cc1ccccc1	none
CCCCCCOC(=O)C[N+](C)(C)CCOC1CC2CCC1(C)C2(C)C (stereo unspecified)	UBC13 polyUb 54
COc1ccc(C(=O)OCC(=O)NC23CC4CC(CC(C4)C2)C3)c(OC)c1OC	none (no result: PHOSPHO1 block)
Cc1ccc(Cl)cc1Nc1nc(-c2sc(NC(=O)C(C)(C)C)nc2C)cs1	PHOSPHO1 block 72
COc1ccc(CCNC(=O)c2noc(C)c2[N+](=O)[O-])cc1OC	none
CC(C)Sc1nc2c(c(=O)[nH]c(=O)n2C)n1Cc1ccc(Cl)cc1	PHOSPHO1 block 84
CCC(=O)OCCNc1cc(Sc2nc3ccccc3s2)c2nonc2c1[N+](=O)[O-]	PHOSPHO1 block 88

Assay outcomes as filed in PubChem.
